Source: ChEMBL document CHEMBL1154750 (J Med Chem, 2010)

Target: Neuraminidase (Influenza A virus) (UniProt B4URF0)
Assay: Inhibition of oseltamivir-resistant Influenza Virus A/342/0 (H1N1) neuraminidase at 52.5 uM
How it was run: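 Human oseltamivir-resistant H1N1 NA tested at a single 52.5 μM concentration in the NA-Star chemiluminescent assay. Compound and virus dilution were held 20 min at 37 C, then substrate (1:500) was added for 30 min at room temperature. Value given as percent inhibition relative to six untreated virus controls.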

Sequence of Neuraminidase (Influenza A virus) (B4URF0 as listed by the source): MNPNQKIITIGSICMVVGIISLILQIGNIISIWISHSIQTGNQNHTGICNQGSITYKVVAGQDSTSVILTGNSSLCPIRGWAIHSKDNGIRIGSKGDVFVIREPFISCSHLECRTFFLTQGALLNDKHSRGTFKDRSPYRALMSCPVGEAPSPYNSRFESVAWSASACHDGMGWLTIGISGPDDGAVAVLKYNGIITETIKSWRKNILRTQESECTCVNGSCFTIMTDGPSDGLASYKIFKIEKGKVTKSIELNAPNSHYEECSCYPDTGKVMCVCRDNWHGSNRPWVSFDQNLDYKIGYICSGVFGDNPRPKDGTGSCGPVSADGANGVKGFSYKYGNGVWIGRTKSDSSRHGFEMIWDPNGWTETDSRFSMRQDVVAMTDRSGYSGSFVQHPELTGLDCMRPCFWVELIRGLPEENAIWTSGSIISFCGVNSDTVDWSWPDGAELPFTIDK

How did the inhibition turn out when `O=C(CCc1ccccc1)C[C@@H]1C[C@@H](c2ccccc2)c2c(cc(/C=C/c3ccccc3)oc2=O)O1` [KATSUMADAIN A] was run?
The inhibition was 45.9%.
